Structures are written as SMILES. pEC50: −log10 of the molar value.

In data set [1] the test system is Human alphaherpesvirus 3. Kind of data set: Antiviral activity against TK+ VZV OKA infected HEL cells assessed as reduction in virus plaque formation after 5 days. The conditions noted are these: Human alphaherpesvirus 3, OKA, 120 h. In kind it is functional, organism-based.
In data set [2] the test system is Human alphaherpesvirus 2. The data set can be described thus: Antiviral activity against acyclovir-sensitive HSV2 HG32 in african green monkey Vero cells assessed as inhibition of virus plaque formation. The note with it: Human alphaherpesvirus 2, HG32, Vero. It counts as functional, organism-based. The method in brief:
(§1)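 Vero cells were grown to density in DMEM with 10% fetal bovine serum, L-glutamine, penicillin and streptomycin, then preincubated 30 min with drug and kept in drug throughout. They were infected with 100 pfu per well, adsorbed 45 min and overlaid with 1.2% Avicel in DMEM. After 3 days, plaques were stained with crystal violet and counted.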

A short description of data set [3]: Cytotoxicity against HEL cells assessed as inhibition of cell proliferation. It counts as cell-based. The conditions noted are these: human.
Data set [4] has as its system Human alphaherpesvirus 3. The data set can be described thus: Antiviral activity against TK+ VZV YS infected HEL cells assessed as reduction in virus plaque formation after 5 days. In kind it is functional, organism-based. The conditions noted are these: Human alphaherpesvirus 3, YS, 120 h.
For data set [5], the system named is Human alphaherpesvirus 2. The data set can be described thus: Antiviral activity against HSV2 G in HEL cells assessed as inhibition of virus induced cytopathicity within 48 hrs. In kind it is functional, organism-based. The conditions noted are these: Human alphaherpesvirus 2, strain G. An outline of the steps:
(§2)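 Confluent HEL fibroblast cultures were inoculated with 100 CCID50 of virus per well. After 1 h adsorption, residual virus was removed and cells were incubated with serial dilutions of compound.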
(Cytopathic effects are the visible damage that an infection or toxin causes in cultured cells.)

A short description of data set [6]: Cytotoxicity against HEL cells assessed as alteration of cell morphology. It counts as cell-based. The note with it: human. The method in brief: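 In HEL cells, the MCC is the minimal compound concentration producing a microscopically visible change in cell morphology.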
For data set [7], the system named is Human alphaherpesvirus 2. The data set can be described thus: Antiviral activity against acyclovir-resistant HSV2 ACR in african green monkey Vero cells assessed as inhibition of virus plaque formation. In kind it is functional, organism-based. The conditions noted are these: Human alphaherpesvirus 2, ACR. An outline of the steps: as §1
The subject of data set [8] is Human alphaherpesvirus 1. The data set can be described thus: Antiviral activity against HSV1 KOS in HEL cells assessed as inhibition of virus induced cytopathicity within 48 hrs. It counts as functional, organism-based. The conditions noted are these: Human alphaherpesvirus 1, KOS. The method in brief:
as §2

Data set [9] concerns Human alphaherpesvirus 3. The data set can be described thus: Antiviral activity against thymidine kinase deficient VZV 07/1 infected HEL cells assessed as reduction in virus plaque formation after 5 days. It counts as functional, organism-based. The conditions noted are these: Human alphaherpesvirus 3, 07/1, HEL, 120 h.
Data set [10] has as its system Human alphaherpesvirus 3. The data set can be described thus: Antiviral activity against thymidine kinase deficient VZV YS/R infected HEL cells assessed as reduction in virus plaque formation after 5 days. In kind it is functional, organism-based. The note with it: Human alphaherpesvirus 3, YS/R, 120 h.
The test system of data set [11] is Human alphaherpesvirus 1. The data set can be described thus: Antiviral activity against acyclovir-resistant and thymidine kinase deficient HSV1 KOS in HEL cells assessed as inhibition of virus induced cytopathicity within 48 hrs. The note with it: Human alphaherpesvirus 1, KOS. It counts as functional, organism-based. An outline of the steps: as §2
Data set [12] concerns Human alphaherpesvirus 2. The data set can be described thus: Antiviral activity against HSV2. In kind it is functional, organism-based.

As to `C[C@H](NP(=O)(OCCOCn1cnc2c(=O)[nH]c(N)nc21)Oc1ccccc1)C(=O)OCc1ccccc1` (some centres not stated), the pEC50 in the data set with Human alphaherpesvirus 3 [1] is 6.14; with Human alphaherpesvirus 2 [2] it was 4.69; with Human alphaherpesvirus 3 [4], 6.00; in the data set with Human alphaherpesvirus 2 [5], 5.85; in the data set with Human alphaherpesvirus 2 [7] it was 4.81; in the data set with Human alphaherpesvirus 1 [8], 6.05. Further, the results for the pEC50 in the data set on Human alphaherpesvirus 3 [9] and in the data set with Human alphaherpesvirus 3 [10] were 5.74 and 6.23, respectively. Moreover, the CC50 in data set [3] was over 100 µM. Further, in data set [6], the MCC is over 50 µM.

As for `COC(=O)[C@H](C)NP(=O)(OCCOCn1cnc2c(=O)[nH]c(N)nc21)Oc1cccc2ccccc12` (some centres not stated), the negative-log EC50 (pEC50) with Human alphaherpesvirus 3 [1] was 5.12; in the data set with Human alphaherpesvirus 2 [2] it was 4.39; with Human alphaherpesvirus 3 [4], 4.96; in the data set with Human alphaherpesvirus 1 [11], 4.10; with Human alphaherpesvirus 2 [7], 4.82; with Human alphaherpesvirus 3 [9], 4.66. Also, the negative logarithm of the EC50 (pEC50) with Human alphaherpesvirus 3 [10] was 5.21. Besides, the CC50 in [3] is over 100 µM. Further, the MCC in data set [6] is over 50 µM.

For `COC(=O)[C@H](C)NP(=O)(OCCOCn1cnc2c(=O)[nH]c(N)nc21)Oc1ccccc1` (some centres not stated), the pEC50 was 4.72 in the data set with Human alphaherpesvirus 3 [1]; at most 4.00 in the data set with Human alphaherpesvirus 2 [12]; 4.37 with Human alphaherpesvirus 2 [2]; 4.70 in the data set on Human alphaherpesvirus 3 [4]; 4.10 with Human alphaherpesvirus 1 [11]; 4.82 with Human alphaherpesvirus 2 [5]. The pEC50 with Human alphaherpesvirus 2 [7] was 4.73; in the data set with Human alphaherpesvirus 3 [9], 4.62; in the data set on Human alphaherpesvirus 3 [10] it was 4.80. Further, the 50% cytotoxic concentration (CC50) in data set [3] amounted to 162 µM. In addition, the MCC in [6] was over 100 µM.

Regarding `Nc1nc2c(ncn2COCCOP(=O)(N[C@@H](Cc2ccccc2)C(=O)OCc2ccccc2)Oc2ccccc2)c(=O)[nH]1` (some centres not stated), the pEC50 with Human alphaherpesvirus 3 [1] is 5.28; with Human alphaherpesvirus 2 [2] it was 4.69; with Human alphaherpesvirus 3 [4], 5.18; in the data set on Human alphaherpesvirus 1 [11] it was under 4.00; with Human alphaherpesvirus 2 [5] it was 5.10; in the data set on Human alphaherpesvirus 2 [7], 4.48. Further, the pEC50 in the data set on Human alphaherpesvirus 3 [9] was 5.08; in the data set on Human alphaherpesvirus 3 [10], 5.00. In addition, the CC50 in [3] stood at 86.9 µM. In addition, the MCC in data set [6] is over 50 µM.

Consider `C[C@H](NP(=O)(OCCOCn1cnc2c(=O)[nH]c(N)nc21)Oc1cccc2ccccc12)C(=O)OCc1ccccc1` (some centres not stated), for which the negative logarithm of the EC50 (pEC50) with Human alphaherpesvirus 3 [1] is 5.14; in the data set with Human alphaherpesvirus 2 [2], 5.01; in the data set on Human alphaherpesvirus 3 [4], 5.48; with Human alphaherpesvirus 1 [11], 4.96; in the data set on Human alphaherpesvirus 2 [7] it was 4.84; in the data set with Human alphaherpesvirus 3 [9], 5.16. In [3], the CC50 amounted to 20 µM. Also, in data set [6], the MCC is over 50 µM.

Turning to `Nc1nc2c(ncn2COCCO)c(=O)[nH]1` [ACYCLOVIR], the negative-log EC50 (pEC50) was 5.22 in the data set on Human alphaherpesvirus 2 [2] and under 4.00 in the data set on Human alphaherpesvirus 2 [7]. Moreover, the CC50 in [3] turned out to be 1350 µM. In addition, in [6], the MCC was over 250 µM.

A word on the pEC50: it is the EC50 on a negative log10 scale, so that one unit is a factor of ten. The term CC50 denotes the concentration giving 50% cytotoxicity.

The values are drawn from ChEMBL document CHEMBL1155837 (Bioorg Med Chem Lett, 2008).
